Active and inactive are the calls of the source. No cut-off for these calls is given here.

Three compounds from ChEMBL document CHEMBL3108756, “Evaluation of aminohydantoins as a novel class of antimalarial agents” (ACS Med Chem Lett, 2014) can be followed below.

Series [1] concerns Plasmodium chabaudi. Description: Antimalarial activity against Plasmodium chabaudi ASS infected in NIH mouse assessed as inhibition of parasitemia at 4.5 mg/kg, po qd for 4 days. Format: functional. Conditions: 96 h. The procedure, abridged:
(§1)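 Mice infected with P. chabaudi were given oral doses once daily for four days, starting four hours after infection. Parasitemia was read on Day 4 postinoculation and expressed as percent inhibition of parasitemia.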

A further series has as its target Plasmepsin V (Plasmodium falciparum (isolate 3D7), UniProt Q8I6Z5). As to the kind of experiment: (§2) Inhibition of Plasmodium falciparum […] plasmepsin-5 using DABCYL-GNKRTLAQKQG-EDANS as substrate measured every 15 mins of 75 mins by fluorescence assay.
In series [2] the test system is Plasmodium falciparum. Description: Antimalarial activity against chloroquine-sensitive Plasmodium falciparum 3D7 infected in […] after 72 hrs by SYBR Green I-based fluorescence method. Format: functional, organism-based. The note with it: 3D7, 72 h.
Series [3] concerns Plasmodium falciparum. Description: Antimalarial activity against Plasmodium falciparum. Format: functional, organism-based.
Series [4] concerns Plasmodium chabaudi. As to the kind of experiment: Antimalarial activity against Plasmodium chabaudi ASS infected in NIH mouse assessed as inhibition of parasitemia at 150 to 300 mg/kg, po qd for 4 days. Format: functional. Conditions: dose mg/kg 150-300.
Another series relates to Mus musculus. As to the kind of experiment: Toxicity in Plasmodium chabaudi ASS infected NIH mouse assessed as survival at 10 to 300 mg/kg, po qd for 4 days. Also noted: dose 10-300 mg/kg, route oral. Conditions: in vivo, 96 h. Format: organism-based.
Series [5] deals with Plasmodium chabaudi. As to the kind of experiment: Antimalarial activity against Plasmodium chabaudi ASS infected in NIH mouse assessed as inhibition of parasitemia at 100 mg/kg, po qd for 4 days. Format: functional. Conditions: 96 h. The procedure, abridged: as §1
For series [6], the system named is Liver microsome. As to the kind of experiment: Metabolic stability in human liver microsomes at 1 uM after 5 to 30 mins. Format: ADME. On the technique in general: Microsomes from liver hold many membrane-bound enzymes, among them those of drug oxidation.
In series [7] the test system is Liver microsome. Description: Metabolic stability in rat liver microsomes at 1 uM after 5 to 30 mins. Format: ADME.
Series [8] is described as follows: Metabolic stability in mouse liver microsomes at 1 uM after 5 to 30 mins. Format: ADME, Microsome.
In the next series the target is Cytochrome P450 3A4 (Homo sapiens, UniProt P08684). As to the kind of experiment: Inhibition of human recombinant CYP3A4 after 30 mins. Format: ADME. The note with it: recombinant enzyme, 0.5 h.
The target in another series is Cytochrome P450 2C19 (Homo sapiens, UniProt P33261). Description: Inhibition of human recombinant CYP2C19 after 30 mins. The note with it: recombinant enzyme, 0.5 h. Format: ADME.
Another series addresses Cytochrome P450 2D6 (Homo sapiens, UniProt P10635). Description: Inhibition of human recombinant CYP2D6 after 30 mins. Format: ADME. The note with it: recombinant enzyme, 0.5 h.
Another series has as its target Cytochrome P450 2C9 (Homo sapiens, UniProt P11712). Description: Inhibition of human recombinant CYP2C9 after 30 mins. Format: ADME. Conditions: recombinant enzyme, 0.5 h.
The target of the next series is T1, Cytochrome P450 1A2 (Homo sapiens, UniProt P05177).
T1 sequence (P05177 whole entry): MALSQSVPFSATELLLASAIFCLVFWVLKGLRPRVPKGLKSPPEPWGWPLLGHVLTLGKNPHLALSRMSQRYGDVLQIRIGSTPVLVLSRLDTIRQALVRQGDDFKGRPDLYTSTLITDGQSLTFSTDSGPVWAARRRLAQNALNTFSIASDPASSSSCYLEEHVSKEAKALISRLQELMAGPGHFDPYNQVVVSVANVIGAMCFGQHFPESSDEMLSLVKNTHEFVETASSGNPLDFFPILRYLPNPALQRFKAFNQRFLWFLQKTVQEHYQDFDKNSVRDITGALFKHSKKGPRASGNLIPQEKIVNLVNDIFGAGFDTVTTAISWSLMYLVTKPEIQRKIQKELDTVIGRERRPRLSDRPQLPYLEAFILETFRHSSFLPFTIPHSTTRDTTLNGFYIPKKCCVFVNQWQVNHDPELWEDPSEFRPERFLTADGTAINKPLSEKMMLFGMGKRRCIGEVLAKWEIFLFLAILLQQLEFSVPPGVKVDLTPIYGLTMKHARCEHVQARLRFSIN
Description: Inhibition of human recombinant CYP1A2 after 30 mins. The note with it: recombinant enzyme, 0.5 h. Format: ADME.

In another series the test system is HepG2. Description: Cytotoxicity against human HepG2 cells after 72 hrs. Format: cell-based. The note with it: hepg2, 72 h.
Series [9] concerns Plasmodium falciparum. As to the kind of experiment: Antimalarial activity against chloroquine-sensitive Plasmodium falciparum 3D7 infected in […] after 48 hrs by SYBR Green I-based fluorescence method. Format: functional, organism-based.
Series [10] has as its system Plasmodium falciparum. Description: Antimalarial activity against chloroquine and pyrimethamine-resistant Plasmodium falciparum Dd2 infected in […] after 48 hrs by SYBR Green I-based fluorescence method. Format: functional. The note with it: Dd2, 48 h.
Series [11] in a line: Selectivity ratio of IC50 for human cathepsin E to IC50 for Plasmodium falciparum plasmepsin-2.
Series [12] can be described thus: Selectivity ratio of IC50 for human cathepsin D to IC50 for Plasmodium falciparum plasmepsin-2.
A short description of series [13]: Selectivity ratio of IC50 for human BACE1 to IC50 for Plasmodium falciparum plasmepsin-2.
The target of series [14] is Plasmepsin V (Plasmodium falciparum (isolate 3D7)) (UniProt Q8I6Z5). Described as §2.
Plasmepsin V (Plasmodium falciparum (isolate 3D7)), sequence (Q8I6Z5 whole entry, looked up): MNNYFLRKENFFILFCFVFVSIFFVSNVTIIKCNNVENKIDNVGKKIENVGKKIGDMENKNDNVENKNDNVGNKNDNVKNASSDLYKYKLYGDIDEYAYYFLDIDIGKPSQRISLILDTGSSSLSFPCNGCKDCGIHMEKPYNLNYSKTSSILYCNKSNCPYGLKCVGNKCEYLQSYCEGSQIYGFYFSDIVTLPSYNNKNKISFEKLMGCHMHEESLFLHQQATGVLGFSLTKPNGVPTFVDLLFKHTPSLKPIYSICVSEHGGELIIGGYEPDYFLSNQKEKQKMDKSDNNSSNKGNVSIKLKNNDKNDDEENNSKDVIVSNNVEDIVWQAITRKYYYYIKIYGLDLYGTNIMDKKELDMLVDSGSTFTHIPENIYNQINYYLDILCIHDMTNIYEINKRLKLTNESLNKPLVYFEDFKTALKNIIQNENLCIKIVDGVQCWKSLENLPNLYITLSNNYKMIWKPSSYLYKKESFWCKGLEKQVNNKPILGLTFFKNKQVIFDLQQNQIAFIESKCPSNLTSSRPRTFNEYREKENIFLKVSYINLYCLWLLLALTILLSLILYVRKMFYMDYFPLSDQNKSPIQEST

Cytochrome P450 3A4, sequence (P08684 whole entry): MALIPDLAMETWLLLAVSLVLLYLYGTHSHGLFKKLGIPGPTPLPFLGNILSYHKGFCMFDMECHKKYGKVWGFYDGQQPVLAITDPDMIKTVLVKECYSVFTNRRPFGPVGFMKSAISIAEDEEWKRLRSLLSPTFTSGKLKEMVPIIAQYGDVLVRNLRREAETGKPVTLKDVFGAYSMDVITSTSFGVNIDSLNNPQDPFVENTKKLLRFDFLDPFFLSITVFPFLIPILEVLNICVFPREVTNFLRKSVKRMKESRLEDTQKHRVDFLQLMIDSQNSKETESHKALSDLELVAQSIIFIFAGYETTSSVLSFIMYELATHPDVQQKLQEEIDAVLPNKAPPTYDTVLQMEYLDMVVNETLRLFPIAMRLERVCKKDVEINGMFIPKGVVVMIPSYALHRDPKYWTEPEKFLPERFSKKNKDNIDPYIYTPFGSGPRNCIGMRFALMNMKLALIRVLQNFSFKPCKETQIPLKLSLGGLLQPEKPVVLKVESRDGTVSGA
Cytochrome P450 2D6, sequence (P10635 whole entry): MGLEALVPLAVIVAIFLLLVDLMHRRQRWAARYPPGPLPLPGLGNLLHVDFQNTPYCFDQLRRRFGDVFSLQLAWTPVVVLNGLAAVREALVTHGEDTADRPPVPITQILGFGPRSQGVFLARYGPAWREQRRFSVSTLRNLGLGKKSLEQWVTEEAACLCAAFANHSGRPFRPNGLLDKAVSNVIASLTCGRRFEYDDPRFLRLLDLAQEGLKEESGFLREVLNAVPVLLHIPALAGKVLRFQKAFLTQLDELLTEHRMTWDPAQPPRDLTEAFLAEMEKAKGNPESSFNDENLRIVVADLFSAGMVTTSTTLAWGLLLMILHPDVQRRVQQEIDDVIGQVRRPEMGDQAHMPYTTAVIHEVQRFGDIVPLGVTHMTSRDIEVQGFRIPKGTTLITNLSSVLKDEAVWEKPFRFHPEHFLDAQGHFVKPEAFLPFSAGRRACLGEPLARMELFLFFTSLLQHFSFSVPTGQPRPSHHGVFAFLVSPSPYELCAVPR
Plasmepsin V, sequence (Q8I6Z5 whole entry): as the sequence (Q8I6Z5 whole entry, looked up) above
Cytochrome P450 2C19, sequence (P33261 whole entry): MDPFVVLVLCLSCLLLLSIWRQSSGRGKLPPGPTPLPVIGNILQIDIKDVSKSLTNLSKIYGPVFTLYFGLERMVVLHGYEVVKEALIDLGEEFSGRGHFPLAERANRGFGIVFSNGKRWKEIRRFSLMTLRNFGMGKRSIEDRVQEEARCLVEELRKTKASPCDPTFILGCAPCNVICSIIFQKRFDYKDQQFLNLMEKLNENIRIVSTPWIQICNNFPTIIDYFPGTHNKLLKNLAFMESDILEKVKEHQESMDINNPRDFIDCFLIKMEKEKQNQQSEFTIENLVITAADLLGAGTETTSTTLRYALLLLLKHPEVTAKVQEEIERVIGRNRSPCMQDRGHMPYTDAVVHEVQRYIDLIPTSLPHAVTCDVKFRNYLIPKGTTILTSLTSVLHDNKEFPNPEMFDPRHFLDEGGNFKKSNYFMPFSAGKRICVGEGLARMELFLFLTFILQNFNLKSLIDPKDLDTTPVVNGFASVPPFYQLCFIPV
Cytochrome P450 2C9, sequence (P11712 whole entry): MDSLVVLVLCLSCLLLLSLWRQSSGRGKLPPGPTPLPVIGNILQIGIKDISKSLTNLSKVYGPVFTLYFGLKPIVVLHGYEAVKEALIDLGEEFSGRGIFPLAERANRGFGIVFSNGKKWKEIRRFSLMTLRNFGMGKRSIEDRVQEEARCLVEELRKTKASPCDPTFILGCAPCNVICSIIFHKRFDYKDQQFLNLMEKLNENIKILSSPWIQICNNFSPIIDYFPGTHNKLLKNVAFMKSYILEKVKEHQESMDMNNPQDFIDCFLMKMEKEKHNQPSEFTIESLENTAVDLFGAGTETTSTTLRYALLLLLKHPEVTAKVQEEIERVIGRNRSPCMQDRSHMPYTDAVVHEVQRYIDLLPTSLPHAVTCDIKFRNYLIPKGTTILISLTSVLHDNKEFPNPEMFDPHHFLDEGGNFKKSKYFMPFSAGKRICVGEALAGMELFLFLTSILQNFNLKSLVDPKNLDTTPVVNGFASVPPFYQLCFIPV

What is called inhibition in vivo is the change of the read-out against control, counted positive when it falls. Consider `CCN(CC)CCCC(C)Nc1ccnc2cc(Cl)ccc12` (stereo not drawn) [CHLOROQUINE], for which the inhibition in vivo at 4.5 mg/kg in the series with Plasmodium chabaudi [1] came to 100%.

The IC50 is the concentration that gives 50% inhibition. Higher therefore signals a need for much substance. With `CCC(CN1C(=N)NC(c2ccccc2)(c2ccccc2)C1=O)c1ccccc1` (racemic), the IC50 at Plasmepsin V was 977 nM; in the series on Plasmodium falciparum [2] it was 2760 nM; with Plasmodium falciparum [3] it was 140 nM.

For the compound `COc1ccc(C2(c3ccc(OC)cc3)NC(=N)N(C3CCCCC3)C2=O)cc1`, the “inhibition (INH)” value is listed as 100% in the series on Plasmodium chabaudi [4]; “Active” at Cytochrome P450 3A4; “Not Active” at Cytochrome P450 2C19; “Not Active” at Cytochrome P450 2D6; “Not Active” on Cytochrome P450 2C9; “Not Active” at Cytochrome P450 1A2. Moreover, the Activity result in the series with Mus musculus is given as “Non-toxic”; in the series with HepG2 it was “Toxic”. Further, the inhibition in vivo at 100 mg/kg in the series with Plasmodium chabaudi [5] turned out to be 89%. Further, the Stability entry (with Liver microsome [6]; in the series with Liver microsome [7]; in series [8]) was “Stable” in each case. For the same compound, the inhibition result in the series with Plasmodium falciparum [9] is “Active”. Also, the values for the IC50 in the series with Plasmodium falciparum [10] and with Plasmodium falciparum [2] were 480 nM and 463 nM, respectively. For the same compound, the results for the Ratio IC50 in series [11], in [12] and in series [13] were 300, > 1000 and > 1000, respectively. The inhibition entry in [14] was “inactive”.
